Read-outs that look alike come from different tables or passages of the source.
Tests used:
[1] = test system: HIF-1α levels in MCF7 cells; experiment: Cellular HIF-1α levels; type: cell-based, human; details: 24 hours
[2] = target: T1, JMJD2A (H3K9me3 and H3K36me3 demethylase) (Homo sapiens, UniProt O75164); experiment: JMJD2A enzyme inhibition in vitro; type: biochemical; details: at up to 50 μM, the highest concentration tested
T1 sequence (O75164 1-1064): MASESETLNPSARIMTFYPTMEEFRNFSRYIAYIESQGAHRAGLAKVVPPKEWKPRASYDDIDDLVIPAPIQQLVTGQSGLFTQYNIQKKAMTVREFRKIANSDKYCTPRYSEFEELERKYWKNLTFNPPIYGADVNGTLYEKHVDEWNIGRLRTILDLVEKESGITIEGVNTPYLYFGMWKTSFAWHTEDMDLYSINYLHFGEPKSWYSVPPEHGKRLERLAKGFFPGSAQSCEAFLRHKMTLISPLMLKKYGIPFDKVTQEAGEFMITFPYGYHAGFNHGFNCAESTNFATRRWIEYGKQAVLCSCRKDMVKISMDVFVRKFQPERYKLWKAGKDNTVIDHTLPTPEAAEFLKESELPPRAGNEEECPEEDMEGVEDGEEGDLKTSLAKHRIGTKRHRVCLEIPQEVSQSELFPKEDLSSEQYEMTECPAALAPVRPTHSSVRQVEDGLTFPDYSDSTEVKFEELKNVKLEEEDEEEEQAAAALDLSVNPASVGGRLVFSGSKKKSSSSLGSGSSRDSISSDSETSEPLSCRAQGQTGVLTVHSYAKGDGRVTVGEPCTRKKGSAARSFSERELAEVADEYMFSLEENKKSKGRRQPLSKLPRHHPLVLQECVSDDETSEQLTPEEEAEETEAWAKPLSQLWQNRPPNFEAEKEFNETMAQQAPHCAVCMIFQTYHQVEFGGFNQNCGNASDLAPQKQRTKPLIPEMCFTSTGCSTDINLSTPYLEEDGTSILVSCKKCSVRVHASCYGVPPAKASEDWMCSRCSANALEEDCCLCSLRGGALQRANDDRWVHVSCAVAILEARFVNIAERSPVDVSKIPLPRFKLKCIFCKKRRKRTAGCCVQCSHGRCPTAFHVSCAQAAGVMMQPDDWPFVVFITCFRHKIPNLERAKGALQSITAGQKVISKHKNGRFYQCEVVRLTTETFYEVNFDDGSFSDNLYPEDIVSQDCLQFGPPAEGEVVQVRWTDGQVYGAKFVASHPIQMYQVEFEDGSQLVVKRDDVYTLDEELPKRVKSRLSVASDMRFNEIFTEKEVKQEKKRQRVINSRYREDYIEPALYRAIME

[3] = test system: JMJD2C(1–420)-GFP fusion protein in HeLa cells; experiment: H3K9me3 immunostaining in HeLa cells ectopically expressing JMJD2C; type: cell-based, human; details: 10 μM, 48 hours
Procedure, shortened: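 HeLa cells were transfected with JMJD2C(1–420)-GFP, then treated with DMSO or 10 μM test compound. After 48 h they were immunostained with anti-H3K9me3 antibody and DAPI nuclear stain. H3K9me3 was compared in GFP-transfected cells.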

[4] = Stability in KYSE150 cell growth media; type: in vitro ADME; details: 37 °C, 48 hours, extraction with 3:1 chloroform:isopropanol
[5] = test system: H3K4me3 and H3K9me3 levels in MCF7 cells; type: cell-based, human
[6] = test system: H3K4me3 and H3K9me3 levels in KYSE150 cells; type: cell-based
Procedure, shortened: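 KYSE150 cells were immunostained for H3K4me3 and H3K9me3 in a quantitative image-based assay. Image quantification gave half-maximal effective concentrations for each mark.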

[7] = test system: histone methylation marks in KYSE150 cells; experiment: Western blotting of histone methylation marks in KYSE150 cells; type: cell-based; details: 48 hours
Procedure, shortened: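 KYSE150 cells received DMSO, DFO 150 μM or DMOG 1 mM as positive controls for Fe²⁺/α-ketoglutarate hydroxylase inhibition, or test compound at 5, 10 or 15 μM, for 48 h. Histone methylation marks were assessed by Western blot, with histone levels based on coomassie stain.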

human JMJD2C(1–420) = target: T2, human JMJD2C(1–420) (Homo sapiens, UniProt Q9H3R0); type: biochemical; details: at up to 50 μM, the highest concentration tested
T2 sequence (Q9H3R0 1-420): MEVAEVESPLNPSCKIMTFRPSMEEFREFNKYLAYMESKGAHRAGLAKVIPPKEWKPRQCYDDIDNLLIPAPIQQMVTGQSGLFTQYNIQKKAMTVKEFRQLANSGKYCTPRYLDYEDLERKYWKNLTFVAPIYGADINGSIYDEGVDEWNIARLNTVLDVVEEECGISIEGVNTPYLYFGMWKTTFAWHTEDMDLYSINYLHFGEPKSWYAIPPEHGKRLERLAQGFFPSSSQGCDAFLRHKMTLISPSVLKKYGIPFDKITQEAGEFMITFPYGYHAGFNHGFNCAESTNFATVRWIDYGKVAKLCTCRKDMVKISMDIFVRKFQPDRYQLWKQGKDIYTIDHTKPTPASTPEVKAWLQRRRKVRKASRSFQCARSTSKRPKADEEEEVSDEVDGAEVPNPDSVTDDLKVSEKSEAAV

[8] = test system: UTX-targeted genes Myog and CKm in C2C12 cells; experiment: RT-PCR of UTX-targeted genes during myogenesis; type: cell-based; details: differentiating C2C12 myoblast, 1, 2 and 4 μM, 6 days
Procedure, shortened: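 Differentiating C2C12 myoblasts were given DMSO or test compound (1, 2, 4 μM) in differentiation media. mRNA was collected after 6 days, and RT-PCR measured Myog and Ckm.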

[9] = target: FAD-dependent demethylase, LSD1 (Homo sapiens, UniProt O60341); experiment: LSD1 enzyme inhibition in vitro; type: biochemical; details: at up to 50 μM, the highest concentration tested
C2C12 cells = experiment: Myotube formation in C2C12 cells; type: cell-based; details: C2C12 cells in differentiation media, 6 days
Procedure, shortened: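 C2C12 cells in differentiation media were given DMSO or test compound at 1, 2 or 4 μM. After 6 days they were immunostained with anti-myosin heavy chain antibody plus DAPI. MHC-positive myotubes were scored from the images.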

[10] = test system: class I or class II HDACs; experiment: HDAC enzyme inhibition in vitro; type: biochemical; details: at up to 50 μM, the highest concentration tested
[11] = test system: JMJD2C-sensitive oesophageal carcinoma cell line KYSE150; experiment: KYSE150 growth inhibition assay; type: cell-based; details: read-out: GI50, KYSE150 cell growth; treatment for 48 hours
[12] = DFO at 150 μM, DMOG at 1 and 2 mM

Structure (SMILES) | cellular HIF-1α levels [1, 12] | cellular HIF-1α levels ([1]; at up to 15 μM, the highest concentration tested) | inhibition of enzymatic activity of JMJD2A [2] | reduction of H3K9me3 level by JMJD2C(1–420)-GFP [3] | recovered unchanged after incubation in cell growth media [4] | increase of the H3K9me3 mark [5] | EC50 ([5]; read-out: EC50 for H3K4me3) | EC50 ([5]; read-out: EC50 for H3K9me3) | increase of the H3K9me3 mark [6] | EC50 ([6]; read-out: EC50 for H3K4me3) | EC50 ([6]; read-out: EC50 for H3K9me3) | methylation of H3K4, H3K9, H3K27 and H3K36 (Western blotting) ([7]; KYSE150 cells, 5, 10 and 15 μM, concentration-dependent) | cellular levels of H3K79me3 and H4K20me3 ([7]; KYSE150 cells) | inhibition of enzymatic activity of JMJD2C (human JMJD2C(1–420)) | expression of UTX-targeted genes Myog and CKm (RT-PCR) [8] | inhibition of enzymatic activity of LSD1 [9] | concentration sufficient to prevent the formation of MHC-positive myotubes (C2C12 cells) | inhibition of enzymatic activity of HDACs [10] | GI50 [11]
CC(=O)N(O)CCCCCNC(=O)CCC(=O)N(O)CCCCCNC(=O)CCC(=O)N(O)CCCCCN [DFO, desferoxamine] | significantly increased | – | – | – | – | – | – | – | – | – | – | – | – | – | – | – | – | – | –
COC(=O)CNC(=O)C(=O)OC [DMOG] | significantly increased | – | – | – | – | – | – | – | – | – | – | – | – | – | – | – | – | – | –
COC(=O)/C=C/C(=O)N(O)CCCCNCc1ccc(COC(=O)Nc2cccc3ccccc23)cc1 [Methylstat, methylstat] | – | did not affect | does not inhibit | reversed | 88% | 4.5 fold | 6.7 µM | 6.3 µM | 10.8 fold | 10.3 µM | 8.6 µM | induces hypermethylation | induces increased cellular levels | does not inhibit | loss of expression | does not inhibit | 2 µM | does not inhibit | ~5.1 µM
